From PubChem BioAssay
PfG6PD inh: PfG6PD enzyme inhibitors, primary screen, biochemical, fluorescence intensity, uHTS | inhibition, % at 20 µM | AID 504690, 2011 | PfGluPho enzyme, NADPH resazurin-diaphorase fluorescence | 350,000 compounds, 0.78% hits | glucose-6-phosphate dehydrogenase-6-phosphogluconolactonase (Plasmodium falciparum 3D7);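 active = inhibition reaching at least a set limit at 20 µM in the primary screen, cut at about 59% in these data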
Tb hexokinase: Trypanosoma brucei hexokinase 1 inhibitors, primary screen, biochemical, G6PDH-coupled NADH absorbance, MLSCN library. 220,000 compounds, 0.11% hits. inhibition, % at 10 µM. AID 1430, 2008. recombinant TbHK1, G6PDH-coupled NADH A340. hexokinase 1 [Trypanosoma brucei];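 active = inhibition of 50% or more in the single-dose primary screen; inactive = inhibition below 50%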
PHOSPHO1 block: PubChem AID 1565. Phosphoethanolamine/phosphocholine phosphatase (Homo sapiens), Q8TCT1. recombinant PHOSPHO1, absorbance phosphatase assay. inhibition, % at 13.3 µM. 290,000 compounds, 1.1% hits; in the data active = inhibition above about 60%
Target sequence (Q8TCT1 whole entry, looked up): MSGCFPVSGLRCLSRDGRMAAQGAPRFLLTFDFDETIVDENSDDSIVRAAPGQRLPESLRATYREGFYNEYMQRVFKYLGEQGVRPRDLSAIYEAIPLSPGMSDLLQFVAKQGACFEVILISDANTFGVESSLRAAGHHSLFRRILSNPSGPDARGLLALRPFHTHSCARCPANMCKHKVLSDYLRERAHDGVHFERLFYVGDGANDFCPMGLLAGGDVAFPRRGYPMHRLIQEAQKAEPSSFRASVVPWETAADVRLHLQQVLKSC
EP2 mod: EP2 receptor modulators, cAMP readout, primary screen, cell-based, HTRF cAMP, PGE2 stimulation; Prostaglandin E2 receptor EP2 subtype (Homo sapiens), P43116; EP2-expressing cells, cAMP HTRF FRET, PGE2 co-stimulation; induction, % at 25 µM; 260,000 compounds, 0.83% hits;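 active = compounds whose cAMP rise, as percent of the full-agonist control response, exceeds 60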;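 also: rat C6 glioma line stably carrying human EP2 under a CMV promoter; the protocol text gives 20 µM as final concentration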
Target sequence (P43116 whole entry, looked up): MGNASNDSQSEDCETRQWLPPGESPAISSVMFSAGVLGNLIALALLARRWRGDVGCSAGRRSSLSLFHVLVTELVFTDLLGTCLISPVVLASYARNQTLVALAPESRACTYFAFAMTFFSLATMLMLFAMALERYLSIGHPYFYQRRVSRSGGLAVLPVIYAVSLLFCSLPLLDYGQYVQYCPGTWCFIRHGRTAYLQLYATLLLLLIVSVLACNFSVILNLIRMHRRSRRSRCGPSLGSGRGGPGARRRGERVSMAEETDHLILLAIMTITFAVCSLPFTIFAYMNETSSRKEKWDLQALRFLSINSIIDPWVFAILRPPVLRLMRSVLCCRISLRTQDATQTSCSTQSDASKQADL
HKDC1 inh: HKDC1 hexokinase inhibitors, primary screen, biochemical, fluorescence, uHTS; inhibition, % at 20 µM; recombinant HKDC1, G6PDH/diaphorase resazurin coupled fluorescence; Q2TB90; 340,000 compounds, 0.16% hits;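 active = inhibition above about 35% when tested at 20 µM, limit read from the data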
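Test system: Recombinant HKDC1 (HK5) hexokinase enzyme, produced in-house | Input: HKDC1 at 5 µg/mL | Buffer or medium: Tris pH 8.0 buffer with MgCl2, Tween-20, BSA, BME | Schedule: 90 min reaction incubation at room temperature, dark | Technique: Resazurin-to-resorufin fluorescence via G6PDH and diaphorase coupling, 525/613 nm | Controls: DMSO wells with and without enzyme mix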
EP2 antag: human EP2 receptor antagonists, primary screen, TR-FRET cAMP, C6 glioma cells. Prostaglandin E2 receptor EP2 subtype (Homo sapiens), P43116. C6 glioma cells expressing human EP2; cells stimulated with saturating PGE2. inhibition, % at 25 µM. 260,000 compounds, 0.52% hits. AID 1422, 2008;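 active = percent inhibition above 40 after rounding to a whole number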;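 also: rat C6 glioma host cells with rolipram phosphodiesterase inhibitor present; the protocol text gives 20 µM as final concentration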
EP2 confirm: cAMP induction in EP2, EP4, beta2-AR and parental cells, confirmation, counter-screen for EP2 modulator project, cell-based, five parallel assays, C6 glioma, HEK293; shares compounds with EP2 mod; cAMP HTRF induction; plus low (about EC15) PGE2 agonist; calls only at 20 µM (by protocol); 1,300 compounds, 47% hits; AID 1080, 2008;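 active = cAMP induction above 50% in the main assay while under 30% in all four parallel counter assays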;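 also: rat C6 glioma cells stably expressing human EP2 receptor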
Each line names hits and unclear results; the compound was inactive in the other large screens (follow-up assays come after a bar, where shown). An excerpt weighted towards active compounds, which were near 2.5% of everything screened.

CN(c1ccccc1)c1nc(N2CCCC2)nc(-n2ccnc2)n1	EP2 mod 82 | EP2 confirm active
COc1cc(OC)c(NC2c3ccccc3C(=O)N2c2cc(C)ccn2)cc1Cl (stereo not given)	none
CCCc1nnc(NC(=O)COC)s1	none (no result: PfG6PD inh, Tb hexokinase, PHOSPHO1 block, HKDC1 inh)
C=CCC1(C)C(=O)N(c2ccccc2)c2ccccc21 (stereo not given)	EP2 mod 69 | EP2 confirm inactive
CN(C)c1oc(-c2ccccc2Cl)nc1P(=O)(c1ccccc1)c1ccccc1	EP2 mod 71 | EP2 confirm active
CC(Sc1nnc(-c2cccs2)n1Cc1ccccc1)C(=O)NCc1ccc2c(c1)OCO2 (stereo not given)	EP2 mod 70 | EP2 confirm inactive
O=c1[nH]ncc2c3ccccc3n(Cc3cccc(Cl)c3)c12	none | EP2 confirm inactive
Cc1cccc(CCNC(=O)CNS(=O)(=O)c2ccc3nc(C)sc3c2)c1	none (no result: Tb hexokinase, EP2 mod, EP2 antag)
O=c1[nH]cnc2c1sc1nc(-c3ccccc3)c3c(c12)CCCC3	none
CCN=C1S/C(=C\c2ccc(O)c(OCC)c2)C(=O)N1CC	EP2 mod 81 | EP2 confirm inactive
FC(F)(F)c1nc(=S)c2ccccc2[nH]1	EP2 mod 71 | EP2 confirm inactive
COc1cc2ccccc2cc1C(=O)NC(=S)Nc1cccc(C(=O)O)c1	EP2 mod 95 | EP2 confirm active
O=C(O)c1csc(N/N=C/c2ccc(Br)cc2)n1	EP2 mod 73 | EP2 confirm inactive
CN(C)C(CNC(=O)c1ccc(Br)cc1)c1ccco1 (stereo not given)	none (no result: Tb hexokinase, EP2 mod, EP2 antag)
Cc1ccc(N(C(=O)c2snc(C(N)=O)c2N)C(C(=O)NCCC(C)C)c2ccco2)cc1 (stereo not given)	EP2 mod 78 | EP2 confirm inactive
CC(=O)Nc1sc2c(c1C(c1cccs1)N1CCOCC1)CCCC2 (stereo not given)	none | EP2 confirm inactive
O=c1[nH]c2cc3c(cc2cc1CN(Cc1ccco1)Cc1nnnn1CCc1ccccc1)OCO3	none (no result: PfG6PD inh, Tb hexokinase, PHOSPHO1 block, HKDC1 inh)
CCN1CCCC1CN(Cc1cccc(O)c1)Cc1ccccn1 (stereo not given)	none (no result: PfG6PD inh, Tb hexokinase, PHOSPHO1 block, HKDC1 inh)
Cc1ccn2c(NC3CCCC3)c(-c3cccs3)nc2c1	none
COc1cc(C=O)ccc1OC(=O)c1ccncc1	none
CCOC(=O)C1=C(N)OC2=C(C(=O)CC(C)(C)C2)C1c1ccc(CC)s1 (stereo not given)	EP2 mod 73 | EP2 confirm active
O=C(Nc1ccccc1-c1ccccc1)c1ccccc1Br	none (no result: Tb hexokinase, EP2 mod, EP2 antag)
Cn1c(=O)[nH]c(=O)c2c1nc(CN1CCN(c3cccc(Cl)c3)CC1)n2CCCc1ccccc1	EP2 mod 70.2 | EP2 confirm active
O=C(O)C1OC2OC3(CCCCC3)OC2C2OC3(CCCCC3)OC12 (stereo not given)	none
CCOC(=O)c1c(NC(=O)COC(=O)Cn2cnc3ccccc32)sc2c1CCC(C)C2 (stereo not given)	EP2 mod 62 | EP2 confirm inactive
CCN1CCCC1CN(Cc1ccc(O)cc1)Cc1ccccn1 (stereo not given)	none (no result: PfG6PD inh, Tb hexokinase, PHOSPHO1 block, HKDC1 inh)
Cc1ccc(S(=O)(=O)N2CCCC2C(=O)O)cc1C (stereo not given)	none (no result: PfG6PD inh, Tb hexokinase, PHOSPHO1 block, HKDC1 inh)
Cc1nnc(SCC(=O)NC2CCCCC2)n1C1CCCCC1	none | EP2 confirm inactive
COc1ccc2cc(C#N)c(SCC(=O)Nc3ccc(F)cc3)nc2c1	none (no result: PfG6PD inh, Tb hexokinase, PHOSPHO1 block, HKDC1 inh)
CCC(c1nnnn1Cc1cccs1)N1CCN(c2ccccc2F)CC1 (stereo not given)	none (no result: PfG6PD inh, Tb hexokinase, PHOSPHO1 block, HKDC1 inh)
Cc1cc(-c2n[nH]c(=S)n2Cc2ccccc2)cs1	none
O=C(O)c1ccc(C(=O)O)c(C(=O)Nc2ccc3c(c2)Cc2ccccc2-3)c1	EP2 mod 92, EP2 antag 61 (no result: PfG6PD inh, Tb hexokinase, PHOSPHO1 block, HKDC1 inh) | EP2 confirm active
N#CC1=C(S)N(c2ccccc2)C2(CCCCC2)NC1=O	EP2 mod 71 | EP2 confirm inactive
CC1CCN(C(=O)Cn2cnc3scc(-c4ccc(F)cc4)c3c2=O)CC1	none (no result: PfG6PD inh, Tb hexokinase, PHOSPHO1 block, HKDC1 inh)
COC(=O)c1c(NC(=O)CSc2nnc(-c3cccnc3)n2Cc2ccco2)sc(C)c1C	none | EP2 confirm inactive
CCc1ccc2nc(-c3cccc(C)c3)nc(SCC(=O)NCC3CCCO3)c2c1 (stereo not given)	EP2 mod 86 | EP2 confirm inactive
CC1CCCN(C(=O)Nc2ccc(NC(=O)N3CCCC(C)C3C)cc2)C1C (stereo not given)	none (no result: PfG6PD inh, Tb hexokinase, PHOSPHO1 block, HKDC1 inh)
COCCOC(=O)c1c(C)oc2ccc(OCc3ccccc3)cc12	EP2 mod 65 | EP2 confirm inactive
Nc1ncc(S(=O)(=O)c2ccc([N+](=O)[O-])cc2)s1	none (no result: Tb hexokinase, PHOSPHO1 block, EP2 mod, EP2 antag)
CCOc1ccc2[nH]c(=O)c(CN(Cc3nnnn3C3CCCCC3)C3CCCC3)cc2c1	none (no result: PfG6PD inh, Tb hexokinase, PHOSPHO1 block, HKDC1 inh)
CCOc1ccccc1C(=O)Nc1ccccc1O	none
Cc1noc(C)c1CSc1ncnc2sc3c(c12)CCC(C)C3 (stereo not given)	EP2 mod 70 (no result: PfG6PD inh, HKDC1 inh) | EP2 confirm inactive
Cc1noc(C)c1COC(=O)C(c1ccccc1)c1ccccc1	EP2 mod 75 | EP2 confirm inactive
Cc1ccc(COc2ccc(-c3nnco3)cc2)cc1	none (no result: Tb hexokinase, EP2 mod, EP2 antag)
